# Key:
# HCT-116 = assay: Antiproliferative activity against human HCT-116 cells assessed as cell growth inhibition incubated for 96 hrs by crystal violet staining; settings: HCT-116, 96 h
# HeLa = assay: cells; settings: Homo sapiens, 4 h
# NCI-H28 = assay: Antiproliferative activity against human NCI-H28 cells assessed as cell growth inhibition incubated for 96 hrs by crystal violet staining; settings: NCI-H28, 96 h
# SNU-16 = assay: Antiproliferative activity against human SNU-16 cells assessed as cell growth inhibition incubated for 96 hrs by MTS assay; assay type: functional, cell-based; settings: SNU-16, 96 h
# RKO = assay: Antiproliferative activity against human TP53 mutant RKO cells assessed as cell growth inhibition incubated for 96 hrs by crystal violet staining
# RT-112 = assay: Antiproliferative activity against human RT-112 cells assessed as cell growth inhibition incubated for 96 hrs by MTS assay; assay type: functional, cell-based; settings: RT-112, 96 h
# [1] = Volume of distribution at steady state in male CD1 mouse plasma at 0.5 mg/kg, iv measured after 24 hrs by LC/-MS/MS analysis; assay type: ADME, organism-based; settings: read-out: Vdss
# Procedure, shortened: (§1)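 Male CD1 mice received a single iv bolus of 0.5 mg/kg in 1% DMSO/99% plasma. Plasma was sampled at 2, 5, 15, 30 and 45 min and at 1, 2, 4, 6, 8 and 24 h, precipitated with ice-cold acetonitrile (1:5), and supernatants were run by LC/MS-MS. Parameters were estimated from plasma concentration data, with AUC by the log-linear trapezoidal rule.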
# [2] = Antitumor activity against human A2780cis cells xenografted female athymic NMRI mouse model assessed as T/C ratio at 2.5 mg/kg, po administered twice daily intermittent for 2 days on/5 days off; assay type: functional; settings: time 7 day
# SAOS-2 = assay: Antiproliferative activity against human SAOS-2 cells assessed as cell growth inhibition incubated for 96 hrs by MTS assay; assay type: functional, cell-based; settings: SAOS-2, 96 h
# HCC70 = assay: Antiproliferative activity against human HCC70 cells assessed as cell growth inhibition incubated for 96 hrs by MTS assay; assay type: functional, cell-based; settings: HCC70, 96 h
# TMD8 = assay: Antiproliferative activity against human TMD8 cells assessed as cell growth inhibition incubated for 96 hrs by MTS assay; assay type: functional, cell-based; settings: TMD8, 96 h
# NCI-H526 = assay: Antiproliferative activity against human NCI-H526 cells assessed as cell growth inhibition incubated for 96 hrs by MTS assay; assay type: functional, cell-based; settings: NCI-H526, 96 h
# KM-H2 = assay: Antiproliferative activity against human KM-H2 cells assessed as cell growth inhibition incubated for 96 hrs by MTS assay; assay type: functional, cell-based; settings: KM-H2, 96 h
# NCI-H2009 = assay: Antiproliferative activity against human NCI-H2009 cells assessed as cell growth inhibition incubated for 96 hrs by crystal violet staining; settings: NCI-H2009, 96 h
# [3] = Cmax in male Wistar rat plasma at 0.5 mg/kg, po measured after 24 hrs by LC/-MS/MS analysis; assay type: ADME, organism-based
# Procedure, shortened: (§2)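 Male Wistar rats given 0.5 mg/kg orally. Plasma collected from 8 min to 24 h, precipitated with ice-cold acetonitrile (1:5), and analysed by LC/MS-MS. Cmax and Tmax read directly from concentration–time profiles.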
# [4] = target: Serine/threonine-protein kinase BRSK2 (Homo sapiens, UniProt Q8IWQ3); assay: Binding affinity to BRSK2 (unknown origin) assessed as dissociation constant
# [5] = target: Phosphatidylinositol 5-phosphate 4-kinase type-2 gamma (Homo sapiens, UniProt Q8TBX8); assay: Binding affinity to PIP5K2C (unknown origin) assessed as dissociation constant
# NCI-H2052 = assay: Antiproliferative activity against human NCI-H2052 cells assessed as cell growth inhibition incubated for 96 hrs by crystal violet staining; settings: NCI-H2052, 96 h
# HT-1080 = assay: Antiproliferative activity against human HT-1080 cells assessed as cell growth inhibition incubated for 96 hrs by MTS assay; assay type: functional, cell-based; settings: HT-1080, 96 h
# [6] = Tmax in male Wistar rat plasma at 0.5 mg/kg, po measured after 24 hrs by LC/-MS/MS analysis; assay type: ADME, organism-based
# Procedure, shortened: as §2
# NCI-H1299 = assay: Antiproliferative activity against human NCI-H1299 cells assessed as cell growth inhibition incubated for 96 hrs by crystal violet staining; settings: NCI-H1299, 96 h
# NCI-H2228 = assay: Antiproliferative activity against human NCI-H2228 cells assessed as cell growth inhibition incubated for 96 hrs by crystal violet staining; settings: NCI-H2228, 96 h
# [7] = Synergistic antitumor activity against human LU387 cells xenografted female athymic NMRI mouse model assessed as MTD at 1 mg/kg,po administered twice daily intermittent for 2 days on/5 days off in the presence of paclitaxel relative to control; assay type: functional; settings: time 7 day
# SK-MES-1 = assay: Antiproliferative activity against human SK-MES-1 cells assessed as cell growth inhibition incubated for 96 hrs by MTS assay; assay type: functional, cell-based; settings: SK-MES-1, 96 h
# [8] = Clearance in male CD1 mouse blood at 0.5 mg/kg, iv measured after 24 hrs by LC/-MS/MS analysis; assay type: ADME, organism-based
# Procedure, shortened: as §1
# COLO 320DM = assay: Antiproliferative activity against human COLO 320DM cells assessed as cell growth inhibition incubated for 96 hrs by crystal violet staining
# [9] = target: Serine/threonine-protein kinase mTOR (Homo sapiens, UniProt P42345); assay: Binding affinity to MTOR (unknown origin) assessed as dissociation constant
# NCI-H460 = assay: Antiproliferative activity against human NCI-H460 cells assessed as cell growth inhibition incubated for 96 hrs by crystal violet staining; settings: NCI-H460, 96 h
# HT-29 = assay: Antiproliferative activity against human HT-29 cells assessed as cell growth inhibition incubated for 96 hrs by crystal violet staining; settings: HT-29, 96 h
# OPM-2 = assay: Antiproliferative activity against human OPM-2 cells assessed as cell growth inhibition incubated for 96 hrs by crystal violet staining; settings: OPM-2, 96 h
# MDA-MB-453 = assay: Antiproliferative activity against human MDA-MB-453 cells assessed as cell growth inhibition incubated for 96 hrs by crystal violet staining; settings: MDA-MB-453, 96 h
# SK-MEL-28 = assay: Antiproliferative activity against human SK-MEL-28 cells assessed as cell growth inhibition incubated for 96 hrs by crystal violet staining; settings: SK-MEL-28, 96 h
# [10] = Volume of distribution at steady state in male Wistar rat plasma at 0.5 mg/kg, iv measured after 24 hrs by LC/-MS/MS analysis; assay type: ADME, organism-based; settings: read-out: Vdss
# [11] = target: Mast/stem cell growth factor receptor Kit (Homo sapiens, UniProt P10721); assay: Binding affinity to KIT (unknown origin) assessed as dissociation constant
# Chain of Mast/stem cell growth factor receptor Kit (P10721 whole entry): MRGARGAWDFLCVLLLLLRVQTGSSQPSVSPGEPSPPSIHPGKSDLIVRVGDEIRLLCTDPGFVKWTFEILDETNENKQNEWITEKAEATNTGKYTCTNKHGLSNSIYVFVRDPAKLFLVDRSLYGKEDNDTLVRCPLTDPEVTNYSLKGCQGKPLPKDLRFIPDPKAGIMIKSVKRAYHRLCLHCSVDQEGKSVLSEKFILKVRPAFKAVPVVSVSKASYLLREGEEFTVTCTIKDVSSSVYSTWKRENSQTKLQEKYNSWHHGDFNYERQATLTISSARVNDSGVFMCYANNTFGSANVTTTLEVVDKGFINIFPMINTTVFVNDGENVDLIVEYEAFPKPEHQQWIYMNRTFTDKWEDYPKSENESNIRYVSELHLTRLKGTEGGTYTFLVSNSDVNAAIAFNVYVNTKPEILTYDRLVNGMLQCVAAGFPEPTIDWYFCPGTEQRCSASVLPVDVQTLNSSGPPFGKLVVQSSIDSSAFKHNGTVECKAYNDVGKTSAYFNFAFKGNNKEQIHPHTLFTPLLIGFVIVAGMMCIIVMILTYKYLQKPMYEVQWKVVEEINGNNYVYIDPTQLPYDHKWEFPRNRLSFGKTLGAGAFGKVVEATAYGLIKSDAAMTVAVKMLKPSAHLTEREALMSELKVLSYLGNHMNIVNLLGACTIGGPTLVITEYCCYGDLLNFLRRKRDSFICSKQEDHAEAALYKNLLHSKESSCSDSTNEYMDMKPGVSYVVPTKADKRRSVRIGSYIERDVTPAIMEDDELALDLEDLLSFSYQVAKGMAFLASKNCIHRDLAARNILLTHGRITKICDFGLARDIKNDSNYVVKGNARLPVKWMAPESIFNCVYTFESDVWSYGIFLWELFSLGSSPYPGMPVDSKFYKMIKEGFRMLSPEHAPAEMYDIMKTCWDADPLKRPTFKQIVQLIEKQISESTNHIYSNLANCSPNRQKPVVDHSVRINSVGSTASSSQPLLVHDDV
# Chain of Phosphatidylinositol 5-phosphate 4-kinase type-2 gamma (Q8TBX8 whole entry): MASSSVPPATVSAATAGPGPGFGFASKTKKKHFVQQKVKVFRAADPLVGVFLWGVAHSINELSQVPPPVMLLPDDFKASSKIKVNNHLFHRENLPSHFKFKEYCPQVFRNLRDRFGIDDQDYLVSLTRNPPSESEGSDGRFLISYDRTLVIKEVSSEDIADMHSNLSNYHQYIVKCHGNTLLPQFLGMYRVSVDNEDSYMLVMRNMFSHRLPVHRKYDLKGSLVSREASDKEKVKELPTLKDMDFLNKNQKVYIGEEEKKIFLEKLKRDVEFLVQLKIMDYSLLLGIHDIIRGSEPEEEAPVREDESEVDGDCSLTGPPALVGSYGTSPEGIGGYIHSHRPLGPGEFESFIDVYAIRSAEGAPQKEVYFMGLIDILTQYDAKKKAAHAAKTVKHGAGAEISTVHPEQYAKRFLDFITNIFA
# Chain of Serine/threonine-protein kinase BRSK2 (Q8IWQ3 whole entry): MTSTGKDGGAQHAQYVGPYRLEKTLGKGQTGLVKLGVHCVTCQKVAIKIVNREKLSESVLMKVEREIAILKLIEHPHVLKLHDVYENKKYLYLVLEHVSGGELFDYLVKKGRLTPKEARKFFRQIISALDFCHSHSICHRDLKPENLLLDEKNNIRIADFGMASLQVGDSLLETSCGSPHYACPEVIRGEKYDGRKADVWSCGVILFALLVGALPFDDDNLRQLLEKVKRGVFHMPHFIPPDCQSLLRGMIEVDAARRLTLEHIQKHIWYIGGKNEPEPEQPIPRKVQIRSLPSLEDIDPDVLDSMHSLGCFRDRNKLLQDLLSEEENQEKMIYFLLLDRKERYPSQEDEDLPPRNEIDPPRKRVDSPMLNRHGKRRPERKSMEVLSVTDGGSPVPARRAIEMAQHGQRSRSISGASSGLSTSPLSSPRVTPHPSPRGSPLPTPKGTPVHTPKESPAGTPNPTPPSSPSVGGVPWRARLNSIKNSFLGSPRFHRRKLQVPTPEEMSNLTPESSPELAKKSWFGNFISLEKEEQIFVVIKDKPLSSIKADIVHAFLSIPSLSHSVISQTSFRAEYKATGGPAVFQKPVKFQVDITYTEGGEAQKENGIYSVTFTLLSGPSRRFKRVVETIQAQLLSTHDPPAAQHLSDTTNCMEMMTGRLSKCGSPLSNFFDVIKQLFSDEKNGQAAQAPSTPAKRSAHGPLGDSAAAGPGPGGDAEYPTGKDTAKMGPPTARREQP
smiles,measurement,setting,value
COc1cc(S(C)(=O)=O)ccc1Nc1nc2ccc(-c3ccc(NC(=O)[C@H](C)c4ccc(F)cc4)cc3)cn2n1 [BAY-1161909],IC50,HCT-116,56 nM
same,IC50,HeLa,56 nM
same,IC50,NCI-H28,110 nM
same,IC50,SNU-16,88 nM
same,IC50,RKO,48 nM
same,IC50,RT-112,83 nM
same,Vd,[1],3.4 L/kg
same,T/C,[2],0.43
same,IC50,SAOS-2,520 nM
same,IC50,HCC70,87 nM
same,IC50,TMD8,240 nM
same,IC50,NCI-H526,100 nM
same,IC50,KM-H2,220 nM
same,IC50,NCI-H2009,560 nM
same,Cmax,[3],110 ng/mL
same,Kd,[4],40000 nM
same,Kd,[5],280 nM
same,IC50,NCI-H2052,96 nM
same,IC50,HT-1080,450 nM
same,Tmax,[6],4 h
same,IC50,NCI-H1299,120 nM
same,IC50,NCI-H2228,> 3000 nM
same,MED,[7],40%
same,IC50,SK-MES-1,210 nM
same,clearance,[8],11.5 mL/min/kg
same,IC50,COLO 320DM,110 nM
same,Kd,[9],40000 nM
same,IC50,NCI-H460,110 nM
same,IC50,HT-29,100 nM
same,IC50,OPM-2,130 nM
same,IC50,MDA-MB-453,> 3000 nM
same,IC50,SK-MEL-28,670 nM
same,Vd,[10],2.4 L/kg
same,Kd,[11],370 nM

# Source: ChEMBL document CHEMBL5678814, “Novel Mps1 Kinase Inhibitors with Potent Antitumor Activity” (Mol Cancer Ther, 2016)
